Published values collected from several papers.
Compare with care: the assays were run in different laboratories.

N#Cc1c(Oc2cccc(OS(=O)(=O)CCCC(F)(F)F)c2)cccc1C(F)(F)F
Cmax (mouse; plasma; oral; 5 mg/kg): 172 ng/mL

C[C@]12CC[C@H](n3ccnc3)CC1=CC[C@@H]1[C@@H]2CC[C@]2(C)C(n3cnc4ccccc43)=CC[C@@H]12.Cl
Cmax (male CD-1 mouse; plasma; oral; 10 mg/kg): 1270 ng/mL

Cc1cc(C)nc(Nc2ncc(C(=O)NCCc3c(C)[nH]c4ccccc34)cn2)c1
Cmax (C57BL/6 mouse; plasma; intraperitoneal; 4.4 mg/kg): 191 ng/mL

NCC(=O)Nc1ccc(-n2nc(C(F)(F)F)cc2-c2ccc3c(ccc4ccccc43)c2)cc1
Cmax (mouse; plasma; oral; 80 mg/kg; single dose): 2080 ng/mL

CCC[C@@](N)(CO)CCc1ccc(OCCCCCC(C)C)cc1
Cmax (mouse; plasma; intraperitoneal; 10 mg/kg): 1460 nM

CCCCCCCC(=O)N[C@@H](CCCCN)C(=O)N[C@@H](CCCCN)C(=O)N[C@@H](C)C(=O)N[C@@H](CC(C)C)C(=O)N[C@@H](CCCCN)C(=O)N[C@@H](CC(C)C)C(=O)N[C@@H](C)C(=O)N[C@@H](CCCCN)C(=O)N[C@@H](CCCCN)C(=O)N1CCC[C@H]1C(=O)N[C@@H](CC(C)C)C(=O)N[C@@H](CCCCN)C(=O)N[C@@H](CC(C)C)C(=O)N[C@@H](CC(C)C)C(=O)N[C@@H](CCCCN)C(N)=O
Cmax (female CD-1 mouse; blood; intravenous; 10 mg/kg; single dose): 6950 ng/mL

CN[C@H](CC(C)C)C(=O)N[C@H]1C(=O)N[C@@H](CC(N)=O)C(=O)N[C@H]2C(=O)NC3C(=O)N[C@H](C(=O)N[C@H](C(=O)NCCC[N+](C)(C)C)c4cc(O)cc(O)c4-c4cc3ccc4O)[C@H](O)c3ccc(c(Cl)c3)Oc3cc2cc(c3OC2OC(CO)C(O)[C@H](O)[C@@H]2O[C@H]2CC(C)(NCc3ccc(-c4ccc(Cl)cc4)cc3)[C@H](O)[C@H](C)O2)Oc2ccc(cc2Cl)[C@H]1O (stereo partly drawn)
Cmax (mouse; plasma; intravenous; 50 mg/kg): 58900 ng/mL

COc1ccc2[nH]cc(CCNc3nccc(Nc4cccc5c4ccn5C)n3)c2c1
Cmax (mouse; plasma; oral; 28.6 mg/kg): 406 ng/mL

Cc1c(P(=S)(c2ccccc2)c2ccccc2)n2ccccc2[n+]1C/C=C/c1ccccc1.[Br-]
Cmax (mouse; plasma; intraperitoneal; 10 mg/kg): 1500 nM
